Reference: ChEMBL document CHEMBL1141808, “Polymethoxylated flavones derived from citrus suppress tumor necrosis factor-alpha expression by human monocytes” (J Nat Prod, 1999)
The source made the active and inactive calls. The rule behind the calls is not given here.

Columns and labels:
Monocyte [1] = experiment: Inhibition of TNFalpha expression in LPS-stimulated human monocytes treated 30 mins before LPS challenge measured after 14 hrs by ELISA; assay type: functional, cell-based
Summary of the method: (§1)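 Human PBMC at 4 × 10^6/mL in DMEM with 30% FCS, glutamine and pen/strep were allowed to adhere for 2 h at 37 °C and 5% CO2. Nonadherent lymphocytes were washed off. Adherent monocytes were preincubated 30 min with graded compound concentrations, then stimulated with LPS. After 14 h, supernatants were assayed by ELISA. Values are percent of compound-free cultures, as means ± SE from three donors.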

[2] = Cytotoxicity against human monocytes assessed as depletion of cellular LDH activity; assay type: cell-based; set-up: concentration or dose not given beside the values; conditions: monocyte
Summary of the method: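 Viability was taken from the LPS-stimulated adherent monocyte cultures after 14 h, lysed in 1% NP40 in PBS. LDH in the lysate was measured in 50 mM sodium pyrophosphate pH 8.9 with 50 mM lactic acid and 4 mg/mL NAD. The rate of NADH formation was read at 340 nm at room temperature. More than 20% depletion was counted as cytotoxic.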

Monocyte [3] = experiment: Inhibition of IL10 expression in LPS-stimulated human monocytes treated 30 mins before LPS challenge measured after 14 hrs by ELISA; assay type: functional, cell-based; summary of the method: as §1
Monocyte [4] = experiment: Inhibition of MIP1alpha expression in LPS-stimulated human monocytes treated 30 mins before LPS challenge measured after 14 hrs by ELISA; assay type: functional, cell-based; summary of the method: as §1
Monocyte [5] = experiment: Inhibition of IL1-beta expression in LPS-stimulated human monocytes at 100 uM treated 30 mins before LPS challenge measured after 14 hrs by ELISA; assay type: functional
Summary of the method: (§2)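 Monocyte cultures were held 14 h in medium alone, with 20 ng/mL LPS alone, or with LPS plus 100 µM compound. IBMX served as reference. TNFα, IL-6, IL-8, IL-10 and MIP-1α were measured in supernatants by ELISA, and IL-1β in cell lysates made with 1% NP40 in PBS. Significance versus LPS alone was set at p < 0.05.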

Monocyte [6] = experiment: Inhibition of IL6 expression in LPS-stimulated human monocytes at 100 uM treated 30 mins before LPS challenge measured after 14 hrs by ELISA; assay type: functional; summary of the method: as §2
Monocyte [7] = experiment: Inhibition of IL8 expression in LPS-stimulated human monocytes at 100 uM treated 30 mins before LPS challenge measured after 14 hrs by ELISA; assay type: functional; summary of the method: as §2
Monocyte [8] = experiment: Inhibition of TNFalpha mRNA expression in LPS-stimulated human monocytes treated 30 mins before LPS challenge measured after 90 mins by RT-PCR; assay type: functional, cell-based
Summary of the method: (§3)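 Elutriated monocytes at 5 × 10^6/mL in complete medium were preincubated 30 min at 37 °C with graded compound concentrations. They were then stimulated with 20 ng/mL LPS for 90 min. Total RNA was isolated with RNAzol. TNFα and IL-1β mRNA were measured by RT-PCR with [α-32P]dCTP, relative to GAPDH.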

Monocyte [9] = experiment: Inhibition of IL1-beta mRNA expression in LPS-stimulated human monocytes treated 30 mins before LPS challenge measured after 90 mins by RT-PCR; assay type: functional, cell-based; summary of the method: as §3
[10] = target: T1, Phosphodiesterase 4 (Homo sapiens) (UniProt P27815+Q08499+Q07343+Q08493); experiment: Inhibition of PDE4 in human U937 cells assessed as inhibition of cAMP hydrolysis at 2 uM by SPA; assay type: cell-based; conditions: U-937
Summary of the method: (§4)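 PDE, mostly type IV by isoform-inhibitor sensitivity, was semipurified from U937 cells. cAMP hydrolysis was measured by scintillation proximity assay across graded compound concentrations. Rates were expressed as percent of flavonoid-free control, and the concentration giving 50% inhibition was reported.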

[11] = target: T1, Phosphodiesterase 4 (Homo sapiens); experiment: Inhibition of PDE4 in human monocytes assessed as elevation of cytosolic cAMP level at 100 uM treated for 30 mins assessed per 10^7 cells by EIA; assay type: cell-based
Summary of the method: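 Elutriated human monocytes at 5 × 10^6/mL in complete medium (30% FCS) were precultured 2 h at 37 °C and 5% CO2. They were then exposed for 30 min to 100 µM flavone or 200 µM IBMX. Cells were lysed in cold 10 mM HEPES pH 7.6 with 1% NP40. cAMP was isolated on SAX columns, eluted with methanol/0.01 M HCl, dried, and quantified by EIA as pmol/10^7 cells.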

Monocyte [12] = experiment: Inhibition of TNFalpha expression in LPS-stimulated human monocytes at 100 uM treated 30 mins before LPS challenge measured after 14 hrs by ELISA; assay type: functional; summary of the method: as §2
Monocyte [13] = experiment: Inhibition of IL10 expression in LPS-stimulated human monocytes at 100 uM treated 30 mins before LPS challenge measured after 14 hrs by ELISA; assay type: functional; summary of the method: as §2
Monocyte [14] = experiment: Inhibition of MIP1alpha expression in LPS-stimulated human monocytes at 100 uM treated 30 mins before LPS challenge measured after 14 hrs by ELISA; assay type: functional; summary of the method: as §2
Monocyte [15] = experiment: Increase in IL6 expression in LPS-stimulated human monocytes at 100 uM treated 30 mins before LPS challenge measured after 14 hrs by ELISA; assay type: functional; summary of the method: as §2
[16] = target: T1, Phosphodiesterase 4 (Homo sapiens); experiment: Inhibition of PDE4 in human U937 cells assessed as inhibition of cAMP hydrolysis at 11 uM by SPA; assay type: cell-based; conditions: U-937; summary of the method: as §4
[17] = target: T1, Phosphodiesterase 4 (Homo sapiens); experiment: Inhibition of PDE4 in human U937 cells assessed as inhibition of cAMP hydrolysis at 16 uM by SPA; assay type: cell-based; conditions: U-937; summary of the method: as §4

Compound	IC50 (Monocyte [1])	Activity (Monocyte [1])	Activity [2]	further results
COc1ccc(-c2cc(=O)c3c(OC)c(OC)ccc3o2)cc1OC	25 µM	–	–	–
C[C@@H]1O[C@@H](OC[C@H]2O[C@@H](Oc3c(-c4ccc(O)cc4)oc4cc(O[C@@H]5O[C@@H](C)[C@H](O)[C@@H](O)[C@H]5O)cc(O)c4c3=O)[C@H](O)[C@@H](O)[C@@H]2O)[C@H](O)[C@H](O)[C@H]1O	–	inactive	Non-toxic	–
COc1cc(-c2cc(=O)c3c(OC)c(OC)c(OC)cc3o2)cc(OC)c1OC	20 µM	–	–	–
COc1ccc(-c2oc3c(OC)c(OC)c(OC)c(O)c3c(=O)c2OC)cc1OC	10 µM	–	–	–
COc1ccc(-c2cc(=O)c3c(OC)cc(OC)c(OC)c3o2)cc1OC	16 µM	–	–	–
COc1ccc(-c2cc(=O)c3c(OC)c(OC)c(OC)cc3o2)cc1	22 µM	–	–	–
COc1ccc([C@@H]2CC(=O)c3c(O)cc(O)cc3O2)cc1O	–	inactive	–	–
Oc1cc(O)c2c(c1)OC(c1ccc(O)c(O)c1)C(O)C2 (stereo unspecified)	–	inactive	–	–
COc1ccc(-c2oc3c(OC)c(OC)c(OC)c(OC)c3c(=O)c2OC)cc1OC [3,5,6,7,8,3',4'-HEPTAMETHOXYFLAVONE]	5 µM	–	–	IC50 (Monocyte [3]): 12.3 µM; IC50 (Monocyte [4]): 7.3 µM; Activity (Monocyte [5]): inactive; Activity (Monocyte [5]; record 2): 62.9 ng/mL; Activity (Monocyte [6]): inactive; Activity (Monocyte [6]; record 2): 90 ng/mL; Activity (Monocyte [7]): inactive; Activity (Monocyte [7]; record 2): 307 ng/mL; Activity (Monocyte [8]): Active; Activity (Monocyte [9]): inactive; inhibition [10]: 50%; Activity [11]: 5.7 pmol; Activity (Monocyte [12]): 9.7 ng/mL; Activity (Monocyte [13]): 0.269 ng/mL; Activity (Monocyte [14]): 49.2 ng/mL; Activity (Monocyte [15]): 30%
COc1c(-c2ccc(O)c(O)c2)oc2cc(O)cc(O)c2c1=O [3-O-METHYLQUERCETIN]	47 µM	–	–	–
COc1ccc(-c2cc(=O)c3c(O)c(OC)c(OC)c(OC)c3o2)cc1OC [5-DEMETHYLNOBILETIN]	5 µM	–	–	–
O=c1cc(-c2ccccc2)oc2cc(O)ccc12 [7-HYDROXYFLAVONE]	–	inactive	Non-toxic	–
Oc1cc(O)c2c(c1)O[C@H](c1ccc(O)c(O)c1)[C@H](O)C2 [(-)-EPICATECHIN]	–	inactive	Non-toxic	–
COc1ccc(-c2cc(=O)c3c(O)cc(O)cc3o2)cc1 [ACACETIN]	22 µM	–	> 20%	–
O=c1cc(-c2ccc(O)cc2)oc2cc(O)cc(O)c12 [APIGENIN]	20 µM	–	> 20%	–
O=c1cc(-c2ccccc2)oc2cc(O)c(O)c(O)c12 [BAICALEIN]	–	inactive	Non-toxic	–
Oc1cc(O)c2c(c1)O[C@H](c1ccc(O)c(O)c1)[C@@H](O)C2 [CATECHIN]	–	–	Non-toxic	–
O=c1cc(-c2ccccc2)oc2cc(O)cc(O)c12 [CHRYSIN]	–	inactive	Non-toxic	–
COc1cc(-c2cc(=O)c3c(O)cc(O)cc3o2)ccc1O [CHRYSOERIOL]	22 µM	–	–	–
COc1ccc(-c2cc(=O)c3c(O)cc(O[C@@H]4O[C@H](CO[C@@H]5O[C@@H](C)[C@H](O)[C@@H](O)[C@H]5O)[C@@H](O)[C@H](O)[C@H]4O)cc3o2)cc1O [DIOSMIN]	> 200 µM	–	Non-toxic	–

Compound	IC50 (Monocyte [1])	Activity (Monocyte [1])	Activity [2]	further results
O=C1C[C@@H](c2ccc(O)c(O)c2)Oc2cc(O)cc(O)c21 [ERIODICTYOL]	–	inactive	Non-toxic	–
O=c1c(O)c(-c2ccc(O)c(O)c2)oc2cc(O)ccc12 [FISETIN]	–	inactive	Non-toxic	–
O=C1CC(c2ccccc2)Oc2ccccc21 (stereo unspecified) [FLAVANONE]	–	inactive	Non-toxic	–
O=c1cc(-c2ccccc2)oc2ccccc12 [FLAVONE]	166 µM	–	–	inhibition [16]: 50%; Activity [11]: 3.6 pmol
O=c1c(O)c(-c2ccccc2)oc2ccccc12 [FLAVONOL]	–	inactive	Non-toxic	–
O=c1c(O)c(-c2ccccc2)oc2cc(O)cc(O)c12 [GALANGIN]	–	inactive	Non-toxic	–
O=c1c(O)c(-c2ccc(O)c(O)c2)oc2c(O)c(O)cc(O)c12 [GOSSYPETIN]	–	inactive	Non-toxic	–
COc1ccc([C@@H]2CC(=O)c3c(O)cc(O[C@@H]4O[C@H](CO[C@@H]5O[C@@H](C)[C@H](O)[C@@H](O)[C@H]5O)[C@@H](O)[C@H](O)[C@H]4O)cc3O2)cc1O [HESPERIDIN]	> 200 µM	–	Non-toxic	–
CC(C)Cn1c(=O)n(C)c(=O)c2nc[nH]c21 [ISOBUTYLMETHYLXANTHINE]	–	–	–	Activity (Monocyte [5]): 99.1 ng/mL; Activity (Monocyte [6]): 79.7 ng/mL; Activity (Monocyte [7]): 335 ng/mL; Activity (Monocyte [12]): 10.9 ng/mL; Activity (Monocyte [13]): 0.651 ng/mL; Activity (Monocyte [14]): 33.2 ng/mL
O=c1c(O)c(-c2ccc(O)cc2)oc2cc(O)cc(O)c12 [KAEMPFEROL]	20 µM	–	> 20%	–
COc1cc(-c2oc3c(OC)c(O)cc(O)c3c(=O)c2O)ccc1O [LIMOCITRIN]	67 µM	–	> 20%	–
O=c1c(O)c(-c2cc(O)c(O)c(O)c2)oc2cc(O)cc(O)c12 [MYRICETIN]	–	inactive	Non-toxic	inhibition [17]: 50%; Activity [11]: 3.7 pmol
C[C@@H]1O[C@@H](O[C@H]2[C@H](Oc3cc(O)c4c(c3)O[C@H](c3ccc(O)cc3)CC4=O)O[C@H](CO)[C@@H](O)[C@@H]2O)[C@H](O)[C@H](O)[C@H]1O [NARINGIN]	> 200 µM	–	Non-toxic	–
C[C@@H]1O[C@@H](OC[C@H]2O[C@@H](Oc3cc(O)c4c(c3)O[C@H](c3ccc(O)cc3)CC4=O)[C@H](O)[C@@H](O)[C@@H]2O)[C@H](O)[C@H](O)[C@H]1O [NARIRUTIN]	> 200 µM	–	Non-toxic	–
COc1ccc(-c2cc(=O)c3c(OC)c(OC)c(OC)c(OC)c3o2)cc1OC [NOBILETIN]	10 µM	–	–	–
O=c1c(O)c(-c2ccc(O)c(O)c2)oc2cc(O)cc(O)c12 [QUERCETIN]	120 µM	–	> 20%	–
COc1cc(O)c2c(=O)c(O)c(-c3ccc(O)c(O)c3)oc2c1 [RHAMNETIN]	22 µM	–	> 20%	–
COc1ccc(-c2cc(=O)c3c(OC)c(OC)c(OC)cc3o2)cc1OC [SINENSETIN]	8 µM	–	–	–
COc1ccc(-c2cc(=O)c3c(OC)c(OC)c(OC)c(OC)c3o2)cc1 [TANGERETIN]	30 µM	–	–	–
